According to ChEMBL document CHEMBL3797175, “Discovery of 6-(difluoro(6-(4-fluorophenyl)-[1,2,4]triazolo[4,3-b][1,2,4]triazin-3-yl)methyl)quinoline as a highly potent and selective c-Met inhibitor” (Eur J Med Chem, 2016):

How the values were obtained:
[1] = target: T1, TPR/MET fusion protein (Mus musculus) (UniProt P16056+F6ZDS4); experiment: Inhibition of TPR-MET in mouse […] cells assessed as inhibition of cell proliferation at 10 uM after 72 hrs by SRB or MTT assay relative to control; format: cell-based
Summary of the method: (§1)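 Cells seeded, exposed next day to a range of concentrations for 72 h. Growth read by sulforhodamine B or MTT. IC50 from four-parameter concentration-response fit. Each concentration tested at least in triplicate, with at least 2 experiments.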

[2] = target: T1, TPR/MET fusion protein (Mus musculus); experiment: Inhibition of TPR-MET in mouse […] cells assessed as inhibition of cell proliferation at 1 uM after 72 hrs by SRB or MTT assay relative to control; format: cell-based; summary of the method: as §1
[3] = Antitumor activity against human EBC1 cells xenografted in athymic nude mouse assessed as tumor growth inhibition at 12.5 mg/kg, po bid for 21 days measured twice a week during compound dosing relative to control; format: functional; conditions: EBC-1, po, 504 h, read-out: TGI
Summary of the method: (§2)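 Nude mice bearing s.c. tumours. Cells were first grown s.c. to 700–800 mm³, then 1.5 mm³ fragments were transplanted s.c. into the right flank. Mice were randomised at 100–200 mm³ (n=6 treated, n=12 vehicle) and dosed orally twice daily for 21 days. Caliper measurement twice weekly; TV = length×width²/2. TGI taken on the final day versus vehicle; Student's t test.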

[4] = Volume of distribution at steady state in Sprague-Dawley rat at 2 mg/kg, iv administered as single dose; format: ADME, organism-based; conditions: in vivo, read-out: Vdss
Summary of the method: (§3)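 Male Sprague-Dawley rats (n=3), single dose. IV 2 mg/kg in 1% DMA/9% Cremophor/90% saline; PO 10 mg/kg in 0.5% CMC-Na. For one compound, IV 10 mg/kg in DMSO/Tween 80/PEG40 and PO 10 mg/kg in 10% DMSO/5% Tween 80/85% saline.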

[5] = Oral bioavailability in Sprague-Dawley rat at 10 mg/kg administered as single dose; format: ADME, organism-based; conditions: in vivo; summary of the method: as §3
[6] = Tmax in Sprague-Dawley rat at 10 mg/kg, po administered as single dose; format: ADME, organism-based; conditions: in vivo; summary of the method: as §3
[7] = Half life in Sprague-Dawley rat at 2 mg/kg, iv administered as single dose; format: ADME, organism-based; conditions: in vivo
Summary of the method: (§4)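 Male Sprague Dawley rats (n=3), single dose. iv 2 mg/kg in 1% DMA/9% Cremophor/90% saline. po 10 mg/kg in 0.5% CMC-Na. Where iv was 10 mg/kg: 10% DMSO/10% Tween 80/80% (40% PEG40); po in that case in 10% DMSO/5% Tween 80/85% saline.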

[8] = Clearance in Sprague-Dawley rat at 2 mg/kg, iv administered as single dose; format: ADME, organism-based; conditions: in vivo; summary of the method: as §4
[9] = Antitumor activity against human EBC1 cells xenografted in athymic nude mouse assessed as tumor growth inhibition at 25 mg/kg, po bid for 21 days measured twice a week during compound dosing relative to control; format: functional; conditions: EBC-1, po, 504 h, read-out: TGI; summary of the method: as §2
[10] = AUC (0 to infinity) in Sprague-Dawley rat at 10 mg/kg, po administered as single dose; format: ADME, organism-based; set-up: dose 10 mg/kg, route oral, time infinity; conditions: in vivo
[11] = Cmax in Sprague-Dawley rat at 10 mg/kg, po administered as single dose; format: ADME, organism-based; set-up: dose 10 mg/kg, route oral; conditions: in vivo; summary of the method: as §4
Mus musculus = experiment: Toxicity in athymic nude mouse xenografted with human EBC1 cells assessed as body weight loss at 25 mg/kg, po bid for 21 days measured twice a week during compound dosing; format: organism-based; conditions: in vivo, 504 h
Summary of the method: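 Nude mice carrying s.c. EBC-1 tumor fragments, randomized at 100–200 mm³ (n=6 treated, n=12 vehicle). Dosed orally twice daily for 21 days. Body weight and caliper tumor volume measured twice weekly.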

[12] = target: Hepatocyte growth factor receptor (Homo sapiens, UniProt P08581); experiment: Inhibition of recombinant c-Met (unknown origin) using poly (Glu, Tyr) 4:1 as substrate incubated for 60 mins by ELISA
[13] = Volume of distribution at steady state in Sprague-Dawley rat at 10 mg/kg, iv administered as single dose; format: ADME, organism-based; conditions: in vivo, read-out: Vdss; summary of the method: as §3
[14] = Half life in Sprague-Dawley rat at 10 mg/kg, iv administered as single dose; format: ADME, organism-based; conditions: in vivo; summary of the method: as §4
[15] = Clearance in Sprague-Dawley rat at 10 mg/kg, iv administered as single dose; format: ADME, organism-based; conditions: in vivo; summary of the method: as §4

T1 sequence (F6ZDS4 whole entry partner, the tested form may be a part): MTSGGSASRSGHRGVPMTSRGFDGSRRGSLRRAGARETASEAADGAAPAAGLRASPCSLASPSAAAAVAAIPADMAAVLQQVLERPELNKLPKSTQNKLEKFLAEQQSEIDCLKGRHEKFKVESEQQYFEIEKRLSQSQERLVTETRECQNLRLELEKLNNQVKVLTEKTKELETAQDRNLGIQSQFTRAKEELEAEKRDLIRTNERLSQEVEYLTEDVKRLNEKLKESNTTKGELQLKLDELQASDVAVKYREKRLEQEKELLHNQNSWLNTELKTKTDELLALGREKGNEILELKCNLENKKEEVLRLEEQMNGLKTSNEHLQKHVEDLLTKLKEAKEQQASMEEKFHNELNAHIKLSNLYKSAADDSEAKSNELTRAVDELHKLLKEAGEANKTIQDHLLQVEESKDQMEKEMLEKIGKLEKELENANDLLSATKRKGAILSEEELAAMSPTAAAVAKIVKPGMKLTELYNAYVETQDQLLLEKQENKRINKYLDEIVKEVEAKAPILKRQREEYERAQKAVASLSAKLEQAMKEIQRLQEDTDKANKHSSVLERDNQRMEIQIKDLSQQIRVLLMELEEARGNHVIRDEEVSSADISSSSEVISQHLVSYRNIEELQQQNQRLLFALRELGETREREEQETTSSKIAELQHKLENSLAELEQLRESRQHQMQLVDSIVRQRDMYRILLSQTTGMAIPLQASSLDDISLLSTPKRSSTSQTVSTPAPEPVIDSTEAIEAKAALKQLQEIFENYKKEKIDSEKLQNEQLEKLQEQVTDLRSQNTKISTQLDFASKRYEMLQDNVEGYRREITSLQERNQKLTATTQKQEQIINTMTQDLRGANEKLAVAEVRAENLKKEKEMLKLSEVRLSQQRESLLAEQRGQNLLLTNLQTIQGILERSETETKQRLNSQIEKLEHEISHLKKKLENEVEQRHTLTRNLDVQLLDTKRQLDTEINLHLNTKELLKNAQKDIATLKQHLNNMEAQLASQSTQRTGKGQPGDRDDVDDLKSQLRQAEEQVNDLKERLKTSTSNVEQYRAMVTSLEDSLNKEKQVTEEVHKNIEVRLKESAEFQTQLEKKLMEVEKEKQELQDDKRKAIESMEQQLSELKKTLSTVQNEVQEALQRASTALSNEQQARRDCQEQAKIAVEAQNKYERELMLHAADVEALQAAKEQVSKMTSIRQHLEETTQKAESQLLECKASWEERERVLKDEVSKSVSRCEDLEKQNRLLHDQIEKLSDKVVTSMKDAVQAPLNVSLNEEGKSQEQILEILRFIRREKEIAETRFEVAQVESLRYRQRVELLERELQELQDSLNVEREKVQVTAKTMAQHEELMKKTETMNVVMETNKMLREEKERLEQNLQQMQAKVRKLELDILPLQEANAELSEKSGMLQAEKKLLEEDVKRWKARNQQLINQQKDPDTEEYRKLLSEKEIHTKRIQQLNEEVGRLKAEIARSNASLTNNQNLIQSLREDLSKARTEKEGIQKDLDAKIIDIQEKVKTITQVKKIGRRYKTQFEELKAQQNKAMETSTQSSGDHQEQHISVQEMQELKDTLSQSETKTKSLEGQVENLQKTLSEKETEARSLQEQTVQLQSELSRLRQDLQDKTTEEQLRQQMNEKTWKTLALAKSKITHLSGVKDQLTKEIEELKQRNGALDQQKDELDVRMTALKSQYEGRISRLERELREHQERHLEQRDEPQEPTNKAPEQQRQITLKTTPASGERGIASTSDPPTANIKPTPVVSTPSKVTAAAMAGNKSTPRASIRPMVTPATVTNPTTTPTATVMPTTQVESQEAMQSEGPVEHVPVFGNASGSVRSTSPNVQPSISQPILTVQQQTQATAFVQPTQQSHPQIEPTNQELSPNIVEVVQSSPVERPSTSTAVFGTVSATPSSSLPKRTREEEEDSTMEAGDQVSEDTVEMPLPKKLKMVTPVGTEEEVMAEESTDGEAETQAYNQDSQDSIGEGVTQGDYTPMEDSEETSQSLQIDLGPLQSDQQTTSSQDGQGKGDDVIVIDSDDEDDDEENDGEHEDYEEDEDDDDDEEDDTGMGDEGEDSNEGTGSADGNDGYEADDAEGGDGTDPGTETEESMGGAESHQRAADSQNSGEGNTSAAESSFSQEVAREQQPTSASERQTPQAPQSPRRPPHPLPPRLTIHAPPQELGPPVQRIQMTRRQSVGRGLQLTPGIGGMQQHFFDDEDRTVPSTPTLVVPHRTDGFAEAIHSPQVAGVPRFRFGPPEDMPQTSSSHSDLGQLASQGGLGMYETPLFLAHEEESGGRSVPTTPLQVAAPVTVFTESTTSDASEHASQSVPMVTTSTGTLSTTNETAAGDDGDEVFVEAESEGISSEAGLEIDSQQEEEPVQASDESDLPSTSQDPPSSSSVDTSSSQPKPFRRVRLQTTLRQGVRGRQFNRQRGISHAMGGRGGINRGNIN
T1 sequence (P16056 25-1379 limits assumed): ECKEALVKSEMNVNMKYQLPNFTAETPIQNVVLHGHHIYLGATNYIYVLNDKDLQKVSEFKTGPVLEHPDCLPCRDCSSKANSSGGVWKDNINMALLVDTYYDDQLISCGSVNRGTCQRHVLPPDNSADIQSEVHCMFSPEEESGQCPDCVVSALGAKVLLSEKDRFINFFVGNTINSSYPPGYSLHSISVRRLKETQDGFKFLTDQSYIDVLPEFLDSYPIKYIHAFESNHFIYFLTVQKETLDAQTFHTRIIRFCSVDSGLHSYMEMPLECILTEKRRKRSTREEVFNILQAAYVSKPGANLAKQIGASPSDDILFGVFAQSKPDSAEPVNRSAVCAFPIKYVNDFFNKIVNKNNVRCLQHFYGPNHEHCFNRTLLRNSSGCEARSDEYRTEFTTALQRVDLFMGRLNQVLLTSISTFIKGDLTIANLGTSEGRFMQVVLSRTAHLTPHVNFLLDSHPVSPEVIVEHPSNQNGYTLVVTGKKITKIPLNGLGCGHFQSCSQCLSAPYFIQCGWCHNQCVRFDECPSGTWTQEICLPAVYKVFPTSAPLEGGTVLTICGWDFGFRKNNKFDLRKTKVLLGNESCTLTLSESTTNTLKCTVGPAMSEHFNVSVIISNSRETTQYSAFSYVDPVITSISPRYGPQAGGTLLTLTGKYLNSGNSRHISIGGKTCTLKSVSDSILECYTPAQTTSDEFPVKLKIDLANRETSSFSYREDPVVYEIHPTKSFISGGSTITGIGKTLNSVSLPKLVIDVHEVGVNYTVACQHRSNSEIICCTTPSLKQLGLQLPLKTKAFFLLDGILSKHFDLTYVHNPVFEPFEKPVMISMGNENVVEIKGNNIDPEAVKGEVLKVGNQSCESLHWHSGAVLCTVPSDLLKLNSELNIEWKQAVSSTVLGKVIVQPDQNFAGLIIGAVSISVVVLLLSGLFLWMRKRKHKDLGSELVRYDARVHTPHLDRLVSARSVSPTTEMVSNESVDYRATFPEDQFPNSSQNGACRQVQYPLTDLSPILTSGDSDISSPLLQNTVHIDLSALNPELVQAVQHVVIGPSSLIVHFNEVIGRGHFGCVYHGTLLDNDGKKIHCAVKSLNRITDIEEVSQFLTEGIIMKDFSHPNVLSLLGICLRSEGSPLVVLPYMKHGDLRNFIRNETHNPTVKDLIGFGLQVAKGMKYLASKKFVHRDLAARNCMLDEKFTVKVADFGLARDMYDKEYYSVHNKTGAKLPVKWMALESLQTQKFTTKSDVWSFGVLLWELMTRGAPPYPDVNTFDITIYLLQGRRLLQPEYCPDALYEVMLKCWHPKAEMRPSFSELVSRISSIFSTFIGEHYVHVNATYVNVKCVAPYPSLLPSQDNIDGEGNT
Chain of Hepatocyte growth factor receptor (P08581 whole entry): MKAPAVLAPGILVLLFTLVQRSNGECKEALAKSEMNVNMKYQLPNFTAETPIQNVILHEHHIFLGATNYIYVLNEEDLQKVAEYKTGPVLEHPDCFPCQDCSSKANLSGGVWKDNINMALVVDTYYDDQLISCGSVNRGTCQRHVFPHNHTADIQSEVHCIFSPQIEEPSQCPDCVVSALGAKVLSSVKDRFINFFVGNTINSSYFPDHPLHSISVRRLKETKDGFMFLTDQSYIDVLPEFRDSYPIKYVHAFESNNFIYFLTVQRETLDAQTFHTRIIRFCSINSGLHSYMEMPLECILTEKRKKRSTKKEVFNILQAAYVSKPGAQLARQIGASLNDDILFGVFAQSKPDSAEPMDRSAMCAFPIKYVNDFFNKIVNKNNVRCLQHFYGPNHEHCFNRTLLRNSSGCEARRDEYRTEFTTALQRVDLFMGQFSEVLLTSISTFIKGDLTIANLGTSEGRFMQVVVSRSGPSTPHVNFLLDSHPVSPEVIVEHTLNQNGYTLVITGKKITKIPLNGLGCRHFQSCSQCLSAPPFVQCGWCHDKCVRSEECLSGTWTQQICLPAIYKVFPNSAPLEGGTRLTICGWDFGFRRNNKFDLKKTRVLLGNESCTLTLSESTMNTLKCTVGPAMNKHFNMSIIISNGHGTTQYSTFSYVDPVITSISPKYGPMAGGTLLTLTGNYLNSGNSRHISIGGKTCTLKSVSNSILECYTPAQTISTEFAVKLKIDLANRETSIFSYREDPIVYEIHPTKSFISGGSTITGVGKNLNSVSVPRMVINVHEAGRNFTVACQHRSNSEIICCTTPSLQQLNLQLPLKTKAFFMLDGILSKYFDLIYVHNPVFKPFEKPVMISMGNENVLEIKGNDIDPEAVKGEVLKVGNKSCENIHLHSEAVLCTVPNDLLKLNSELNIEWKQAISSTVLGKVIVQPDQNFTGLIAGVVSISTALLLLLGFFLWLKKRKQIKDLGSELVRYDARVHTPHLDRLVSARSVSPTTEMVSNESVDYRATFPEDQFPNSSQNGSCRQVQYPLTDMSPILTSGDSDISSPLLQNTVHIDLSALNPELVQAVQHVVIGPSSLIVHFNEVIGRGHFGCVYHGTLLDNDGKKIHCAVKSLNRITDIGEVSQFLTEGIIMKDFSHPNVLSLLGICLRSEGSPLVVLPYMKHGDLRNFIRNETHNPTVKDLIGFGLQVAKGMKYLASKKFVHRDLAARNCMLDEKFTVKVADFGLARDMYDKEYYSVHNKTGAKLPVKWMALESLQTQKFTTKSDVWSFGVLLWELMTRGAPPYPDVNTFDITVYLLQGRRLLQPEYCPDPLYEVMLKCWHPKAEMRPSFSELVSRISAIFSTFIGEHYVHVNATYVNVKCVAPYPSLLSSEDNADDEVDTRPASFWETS

Compound `Oc1cccc(-c2cnc3nnc(Cc4c[nH]c5ccccc45)n3n2)c1` has an inhibition [1] of 10.2% and an inhibition [2] of 8.2%.

Compound `CCCn1cc(-c2cnc3nnc(Cc4ccc5ncccc5c4)n3n2)cn1` has an inhibition [1] of 88.4% and an inhibition [2] of 88.1%.

Compound `Oc1cccc(-c2cnc3nnc(Cc4ccc5ncccc5c4)n3n2)c1` has an inhibition [1] of 69.9% and an inhibition [2] of 36.1%.

In the case of `Brc1ccc(-c2cnc3nnc(Cc4c[nH]c5ccccc45)n3n2)cc1`, the inhibition [1] is reported as 17.3% and the inhibition [2] is reported as 9.9%.

For `c1cnc2ccc(Cc3nnc4ncc(-c5cnn(C6CCNCC6)c5)nn34)cc2c1`, the inhibition [1] was 77% and the inhibition [2] was 14.9%.

Compound `c1cnc2ccc(Cc3nnc4ncc(-c5cnc6ccccc6c5)nn34)cc2c1` has an inhibition [1] of 78% and an inhibition [2] of 63.1%.

`CC(C)(C)OC(=O)N1CCC(n2cc(-c3cnc4nnc(Cc5ccc6ncccc6c5)n4n3)cn2)CC1` gave an inhibition [1] of 86.6% and an inhibition [2] of 68.9%.

`COc1cccc(-c2cnc3nnc(Cc4ccc5ncccc5c4)n3n2)c1` showed an inhibition [1] of 81% and an inhibition [2] of 69.8%.

`CCn1cc(-c2cnc3nnc(Cc4ccc5ncccc5c4)n3n2)cn1` showed an inhibition [1] of 97.1% and an inhibition [2] of 85.5%.

`CCCn1cc(-c2cnc3nnc(C(F)(F)c4ccc5ncccc5c4)n3n2)cn1` gave an inhibition in vivo at 12.5 mg/kg [3] of 75.9%, a Vd [4] of 3.2 L/kg and a bioavailability [5] of 61.6%. The Tmax [6] was 0.5 h, the half-life [7] was 1.21 h and the clearance [8] was 30.7 mL/min/kg. The inhibition in vivo at 25 mg/kg [9] was 96.6%, the AUC(0-inf) [10] was 3390 ng·h/mL and the Cmax [11] was 1610 ng/mL. For the same compound, the Activity (Mus musculus) was “Toxic”.

Work on `c1csc(-c2cnc3nnc(Cc4ccc5ncccc5c4)n3n2)c1` yielded an inhibition [1] of 89.3% and an inhibition [2] of 85.9%.

`c1ccc(COc2ccc(-c3cnc4nnc(Cc5c[nH]c6ccccc56)n4n3)cc2)cc1` showed an inhibition [1] of 58% and an inhibition [2] of 26.9%.

`FC(F)(c1ccc2ncccc2c1)c1nnc2ncc(-c3ccco3)nn12` gave an inhibition in vivo at 12.5 mg/kg [3] of 50.1%, a Vd [4] of 5.14 L/kg and a bioavailability [5] of 48%. It also gave a Tmax [6] of 0.42 h, a half-life [7] of 1.53 h and a clearance [8] of 39.5 mL/min/kg. It also gave an inhibition in vivo at 25 mg/kg [9] of 65.8%, an AUC(0-inf) [10] of 2040 ng·h/mL and a Cmax [11] of 961 ng/mL.

`Cn1cc(-c2cnc3nnc(Cc4ccc5ncccc5c4)n3n2)cn1` gave an inhibition [1] of 77.8% and an inhibition [2] of 76.9%.

`O=[N+]([O-])c1cccc(-c2cnc3nnc(Cc4ccc5ncccc5c4)n3n2)c1` gave an inhibition [1] of 88.3% and an inhibition [2] of 76.6%.

With `c1ccc(COc2ccc(-c3cnc4nnc(Cc5ccc6ncccc6c5)n4n3)cc2)cc1` the inhibition [1] was 88% and the inhibition [2] was 53.8%.

`Cn1cc(-c2ccc3nnc(C(F)(F)c4ccc5ncccc5c4)n3n2)cn1` [JNJ-38877605] showed an inhibition [1] of 72.2%, an IC50 [12] of 950 pM and an inhibition [2] of 70.8%.

Work on `c1ccc(Cn2cc(-c3cnc4nnc(Cc5ccc6ncccc6c5)n4n3)cn2)cc1` yielded an inhibition [1] of 89.5% and an inhibition [2] of 68.3%.

`Cn1cc(-c2cnc3nnc(C(F)(F)c4ccc5ncccc5c4)n3n2)cn1` showed a Vd [13] of 0.81 L/kg, a bioavailability [5] of 9.4% and a Tmax [6] of 2.5 h. It also gave a half-life [14] of 1.14 h, a clearance [15] of 22.3 mL/min/kg and an AUC(0-inf) [10] of 780 ng·h/mL. The Cmax [11] was 209 ng/mL.

Compound `c1ccc(-c2cnc3nnc(Cc4ccc5ncccc5c4)n3n2)cc1` has an inhibition [1] of 80.9% and an inhibition [2] of 58.4%.

In the case of `Clc1ccc(-c2cnc3nnc(Cc4ccc5ncccc5c4)n3n2)cc1`, the inhibition [1] is reported as 80.6% and the inhibition [2] is reported as 69.2%.

`Brc1ccc(-c2cnc3nnc(Cc4ccc5ncccc5c4)n3n2)cc1` showed an inhibition [1] of 83.6% and an inhibition [2] of 75.8%.

`Clc1ccc(-c2cnc3nnc(Cc4ccc5ncccc5c4)n3n2)cc1Cl` showed an inhibition [1] of 83.5% and an inhibition [2] of 82.2%.
